Compound activity (PubChem)
FLuc inh counter: Photinus pyralis luciferase inhibition counter-screen | AID 1006 | inhibition, % at 10 µM | P08659 | 200,000 tested, 1.5% active | ATPLite firefly luciferase biochemical luminescence, 10 min;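 active = inhibition above about 50% when tested at 10 µM, limit read from the data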
Target sequence (P08659 whole entry, looked up): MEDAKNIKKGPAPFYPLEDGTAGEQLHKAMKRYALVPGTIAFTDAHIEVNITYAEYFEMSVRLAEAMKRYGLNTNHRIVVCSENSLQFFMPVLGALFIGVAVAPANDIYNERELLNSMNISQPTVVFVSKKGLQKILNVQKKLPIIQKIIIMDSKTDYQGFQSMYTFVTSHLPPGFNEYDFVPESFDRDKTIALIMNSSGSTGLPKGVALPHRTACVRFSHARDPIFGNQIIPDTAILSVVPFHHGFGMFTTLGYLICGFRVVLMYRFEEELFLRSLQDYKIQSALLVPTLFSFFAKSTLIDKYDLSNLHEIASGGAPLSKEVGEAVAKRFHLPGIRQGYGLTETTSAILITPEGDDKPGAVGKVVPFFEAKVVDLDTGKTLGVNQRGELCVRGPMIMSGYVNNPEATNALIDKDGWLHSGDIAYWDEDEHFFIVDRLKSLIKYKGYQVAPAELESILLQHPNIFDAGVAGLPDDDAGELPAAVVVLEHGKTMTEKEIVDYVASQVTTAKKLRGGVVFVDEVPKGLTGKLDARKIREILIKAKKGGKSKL
Pf gamet viab: inhibitors of late stage P. falciparum gametocyte viability; P. falciparum stage V gametocytes, ATP luminescence, 24 h; inhibition, % at 10.9 µM; 150,000 tested, 0.065% active;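 active = inhibition above the mean plus 3 SD of compounds within the control limits, set per campaign, cut at about 38% in these data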
STAT1 activator: increases IFN-gamma driven STAT1 reporter signal. AID 932. NIH 3T3 STAT1-luciferase reporter, luminescence; 100% = IFN-gamma alone, no compound. 200,000 tested, 2.6% active. activation (% of control), % at 5.5 µM;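 active = activation above the screen-wide mean activation plus 3 SD, cut at about 130% in these data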
FLuc act counter: affects firefly luciferase, flagging false hits in luciferase stimulation screens; P08659; ATPlite luciferase biochemical, luminescence, 10 min; 0 = ATP-free wells, 1 = DMSO control; activation factor at 10 µM; 200,000 tested, under 10 active; AID 1027;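 active = luciferase activation factor, scaled between plate controls, of at least 2 with compound at 10 µM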
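test system = cell-free luciferase reagent | medium = PBS as buffer for the ATP substrate | dosing = test compounds dosed from 2 mM stocks in 100% DMSO | incubation = 10 min at ambient temperature | detection = luminescence measurement of luciferase light output | benchmarks = low control with PBS replacing ATP, high control enzyme plus ATP without compound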
NF-kB expr up: NF-kB expression increase, human neuronal cells. NF-kB reporter expression; stronger effect = higher value. fold change at 12.5 µM. 190,000 tested, 1.6% active; in the data active = fold change above about 3.3
APP 5'UTR act: APP 5'UTR luciferase reporter activation; SH-SY5Y APP 5'UTR luciferase reporter, luminescence; zero percent = DMSO vehicle wells; activation, % at 2 µM; 190,000 tested, 1% active;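 active = activation above a set limit, based on mean plus 3 SD of controls, cut at about 140% in these data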
Hits are given with their value; . = inactive; / = no result shown. In the library only some 3.5% were active in any assay of this set; here they are far more common.

SMILES	FLuc inh counter	Pf gamet viab	STAT1 activator	FLuc act counter	NF-kB expr up	APP 5'UTR act
CCc1ccc(NC(=S)NC(=O)CC(C)C)cc1	.	/	129	.	.	.
CCn1ncc(/C=C2/SC(=S)NC2=O)c1C	.	.	.	.	.	.
O=C(Nc1ccc(-c2ccc([N+](=O)[O-])cc2)cc1)c1ccccc1F	.	.	.	.	.	.
O=C(Nc1ccc(-c2nc3cccnc3s2)cc1)C1CCCO1 (centres undefined)	91.4	/	.	.	.	.
CCCOc1ccc(-c2nnc(-c3cccs3)o2)cc1	.	.	.	.	5.17	.
O=C(Nc1ccc2oc(-c3ccccc3)nc2c1)c1cccnc1	.	.	.	.	.	.
NNC(=O)c1cccc(COc2ccccc2Br)c1	.	/	.	.	.	173
c1ccc(-c2ccccc2-c2nc(-c3ccncc3)no2)cc1	.	.	.	.	.	.
NNc1nc2ccc(F)cc2s1	.	/	150	.	.	.
Cc1nnc(NC(=O)c2ccc3c(c2)C(=O)N(CC2CCCO2)C3=O)s1 (centres undefined)	67	.	.	.	.	.
CC(C)c1nnc(NC(=O)c2ccc3c(c2)OCO3)s1	51.0	.	.	.	4.77	147.9
O=C(COc1ccc(Cl)cc1)Nc1ncc([N+](=O)[O-])s1	59	/	.	.	.	.
CCOC(=O)c1cc(-c2ccc(C)cc2)nc2nc(SC)[nH]c(=O)c12	.	.	.	.	3.99	.
COc1ccc(C2/C(=C(\O)c3cccc(OC)c3)C(=O)C(=O)N2c2ccccn2)cc1 (centres undefined)	.	.	.	.	.	.
COc1ccc(Nc2nc3ccc(OC)cc3s2)cc1	.	.	130	.	.	.
O=c1[nH]c2ccccc2nc1Cc1ccccc1	.	/	.	.	.	.
O=C(C1=C[C@@H](c2ccc(Br)cc2)C[C@@H](OCCCCO)O1)N1CCN(Cc2ccccc2)CC1	.	.	.	.	.	.
COc1ccc(-[n+]2c(C)cc(/C=C3\Sc4ccccc4N3C)cc2C)cc1	.	.	.	.	5.4	.
Cc1ccc(OCCCSc2ncccn2)cc1C	.	.	135	.	.	.
O=C(CCCOc1ccccc1)Nc1nc2ccccc2[nH]1	.	.	130	.	.	.
Clc1ccccc1/C=N/NC1=Nc2cccc3cccc1c23	.	.	180	.	.	171
CC[N+](CC)(CC)C/C(N)=N/O	.	.	.	.	.	.
COc1ccccc1CCc1nnc(CCC(=O)NC(C)Cc2cccs2)o1 (centres undefined)	.	.	.	.	.	.
O=C1CCCC2=C1C(c1ccc(O)cc1)c1c(ccc3ccccc13)N2 (centres undefined)	.	.	.	.	.	202
CC(=O)NC12CC3CC(C1)CC(C(=O)OCC(=O)NC(=O)c1cccn1C)(C3)C2	.	.	.	.	.	.
SMILES	FLuc inh counter	Pf gamet viab	STAT1 activator	FLuc act counter	NF-kB expr up	APP 5'UTR act
Cc1ccc(-c2nnc(SCC(C)C)n2C)cc1	.	/	137.7	.	.	.
Cc1cccc(-n2ncc3c(N4CCCc5ccccc54)ncnc32)c1	.	/	141	.	.	.
Fc1ccccc1Cn1nnc(-c2ccc3c(c2)OCO3)n1	.	.	136.5	.	5.7	166.5
CC(=O)N1CCN(c2ccc(NCc3ccc(C)s3)cc2)CC1	.	/	.	.	.	/
CCOC(=O)c1cnc2c(N=Nc3cccc(Cl)c3)c(N)nn2c1N	.	/	.	.	.	.
Cc1ccc(N2CS(=O)(=O)/C(=C/N(C)C)C2=O)cc1	57	.	150	.	.	.
CCOC(=O)N1CCC(=NNC(=O)Cn2ccc(C(F)(F)F)n2)CC1	.	.	.	.	.	.
Cn1c(NCc2ccc(Cl)cc2)nc2ccccc21	51	/	136	.	.	.
C=CCN=C(NC#N)SCC(=O)c1cccc(OC)c1	.	/	137.4	.	.	.
CCOC(=O)Cn1nc(C)n(-c2ccc(C)cc2)c1=O	.	.	.	.	.	.
CC1CC(C(F)(F)C(F)(F)F)n2nc(C(=O)O)cc2N1 (centres undefined)	.	/	.	.	.	.
CCCc1cc(=O)n2[nH]c(-c3ccccc3)cc2n1	.	.	134	.	.	.
Cc1ccc(C(=O)Nc2ccc3c(c2)ncn3C)cc1	.	/	139	.	3.5	140
CCOC(=O)c1c(C)nc2c(C)cccn12	.	/	.	.	.	.
O=C(Nc1ccc(F)cc1F)N1CCN(c2ncccn2)CC1	.	/	.	.	.	.
CN(C)c1ccc(/C=C/C(=O)c2ccccc2O)cc1	66	.	.	.	3.5	137
